Data on ten molecules can be found in publication PMC7667462 (Journal of medicinal chemistry, 2019).

“Also recorded” adds a separate entry of the source.

The IC50 is the concentration that inhibits the measured activity by half. The inhibition is the relative decrease from the control value, in per cent.

One data set addresses Clk (Cdc-like kinase) 2. As to conditions: cited from earlier work.
The target in another data set is CK2α2β2 holoenzyme (Homo sapiens, UniProt P68400). The experiment in a line: CK2 radiometric kinase assay, holoenzyme versus CK2α. In kind it is biochemical. The note with it: CK2β-independent peptide substrate. In short, it runs like this: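 Radiometric CK2 assay comparing isolated human recombinant CK2α with the CK2α₂β₂ holoenzyme across increasing test compound concentrations, using a CK2β-independent peptide substrate. ATP was 100 μM unless stated otherwise.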

Data set [1] deals with T1, CK2α (Homo sapiens, UniProt P68400). The experiment in a line: kinase selectivity profiling, residual kinase activity. The note with it: compound at 50 μM. It is filed as biochemical. In short, it runs like this:
(§1)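 The test compound was profiled against a panel of 44 human kinases, with ATP set to the Km of each kinase. Remaining activity was read as % inhibition of each kinase.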

The next data set concerns the target EphA4 (Homo sapiens, UniProt P54764). Described as above. In kind it is biochemical. The note with it: read-out: % inhibition of EphA4. In short, it runs like this:
as §1

The target of the next data set is pim-1 (Homo sapiens, UniProt P11309). The data set is described as above. It is filed as biochemical. The note with it: read-out: % inhibition of pim-1. In short, it runs like this: as §1
Data set [2] concerns the target T1, CK2α. The data set is described as follows: CK2 radiometric kinase assay. In kind it is biochemical. As to conditions: compared with compound 2.
Data set [3] deals with T1, CK2α. The data set is described as follows: NMR Saturation Transfer Difference. In kind it is binding. The note with it: compound 500 μM, CK2α 5 μM.
The target in another data set is T2, CK2α^1–335 (Homo sapiens, UniProt P68400).
T2 sequence (P68400 1-335): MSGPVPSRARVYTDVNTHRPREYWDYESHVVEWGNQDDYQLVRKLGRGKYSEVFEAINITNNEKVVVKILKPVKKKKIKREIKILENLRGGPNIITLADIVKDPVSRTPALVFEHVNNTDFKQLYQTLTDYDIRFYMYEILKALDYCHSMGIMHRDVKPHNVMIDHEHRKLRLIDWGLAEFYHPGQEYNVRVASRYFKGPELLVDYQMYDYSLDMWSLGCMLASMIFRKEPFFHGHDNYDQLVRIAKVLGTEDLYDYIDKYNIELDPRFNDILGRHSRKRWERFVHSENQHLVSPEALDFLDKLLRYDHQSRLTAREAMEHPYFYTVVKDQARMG
The experiment in a line: native mass spectrometry binding and competition. As to conditions: 10 μM CK2α; for binding stoichiometry to CK2α by native mass spectrometry: 100 μM IP6 or 10–40 μM 6, 5% DMSO.

The nature of another data set: water solubility. In kind it is physicochemical. The note with it: qualitative, relative to the other compounds of the series.
Another data set concerns the target Dyrk1A (Homo sapiens, UniProt Q13627). The experiment in a line: kinase selectivity profiling, residual kinase activity. It is filed as biochemical. The note with it: read-out: % inhibition of Dyrk1A. In short, it runs like this: as §1
For the next data set, the target named is Clk4 (Homo sapiens, UniProt Q9HAZ1). The description is as above. It is filed as biochemical. As to conditions: read-out: % inhibition of Clk4. In short, it runs like this:
as §1

The next data set addresses GSK3β (Homo sapiens, UniProt P49841). The data set is described as above. It is filed as biochemical. The note with it: read-out: % inhibition of GSK3β. In short, it runs like this:
as §1

The target of another data set is Clk2 (Homo sapiens, UniProt P49760). The data set is described as above. As to conditions: read-out: % inhibition of Clk2. It is filed as biochemical. In short, it runs like this: as §1
The target of the next data set is T3, MLCK (MLCK2) (Homo sapiens, UniProt Q32MK0).
T3 sequence (Q32MK0 1-819): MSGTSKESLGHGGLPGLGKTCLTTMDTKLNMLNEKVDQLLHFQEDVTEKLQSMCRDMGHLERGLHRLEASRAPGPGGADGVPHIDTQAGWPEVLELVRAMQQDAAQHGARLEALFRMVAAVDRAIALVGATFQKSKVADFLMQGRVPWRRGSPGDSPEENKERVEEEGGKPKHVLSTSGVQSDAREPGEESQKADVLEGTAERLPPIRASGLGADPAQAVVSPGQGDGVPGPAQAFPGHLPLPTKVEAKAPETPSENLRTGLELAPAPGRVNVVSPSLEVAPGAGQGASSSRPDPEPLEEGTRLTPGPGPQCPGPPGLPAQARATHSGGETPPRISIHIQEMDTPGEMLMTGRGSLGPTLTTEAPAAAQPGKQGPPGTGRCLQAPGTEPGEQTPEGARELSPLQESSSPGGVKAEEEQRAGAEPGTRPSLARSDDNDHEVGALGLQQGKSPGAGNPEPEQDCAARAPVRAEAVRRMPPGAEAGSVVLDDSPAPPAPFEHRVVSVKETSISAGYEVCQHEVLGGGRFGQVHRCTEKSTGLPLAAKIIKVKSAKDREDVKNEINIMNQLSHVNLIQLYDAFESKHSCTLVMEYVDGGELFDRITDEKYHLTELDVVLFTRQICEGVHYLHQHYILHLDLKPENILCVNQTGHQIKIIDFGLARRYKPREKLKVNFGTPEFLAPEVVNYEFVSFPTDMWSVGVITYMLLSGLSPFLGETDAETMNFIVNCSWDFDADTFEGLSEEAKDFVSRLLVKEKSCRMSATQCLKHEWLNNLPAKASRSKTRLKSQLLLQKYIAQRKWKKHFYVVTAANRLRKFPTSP
The description is as above. The note with it: read-out: % inhibition of MLCK. In kind it is biochemical. In short, it runs like this: as §1

The target of a further data set is T4, ACVR1 (ALK2) (Homo sapiens, UniProt Q04771).
T4 sequence (Q04771 21-509): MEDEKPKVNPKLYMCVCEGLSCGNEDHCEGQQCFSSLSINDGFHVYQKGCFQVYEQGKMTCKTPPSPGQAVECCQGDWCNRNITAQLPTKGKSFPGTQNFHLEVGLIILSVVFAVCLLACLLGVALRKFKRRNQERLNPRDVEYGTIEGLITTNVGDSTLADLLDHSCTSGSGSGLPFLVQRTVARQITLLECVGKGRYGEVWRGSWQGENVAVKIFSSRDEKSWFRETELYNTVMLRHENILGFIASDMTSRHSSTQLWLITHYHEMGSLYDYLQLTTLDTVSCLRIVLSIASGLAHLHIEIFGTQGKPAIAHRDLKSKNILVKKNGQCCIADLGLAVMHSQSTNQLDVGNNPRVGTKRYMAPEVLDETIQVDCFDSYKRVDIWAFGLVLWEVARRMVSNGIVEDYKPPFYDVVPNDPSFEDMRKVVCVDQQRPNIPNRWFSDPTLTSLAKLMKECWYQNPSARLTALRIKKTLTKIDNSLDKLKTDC
The data set is described as above. It is filed as biochemical. As to conditions: read-out: % inhibition of ACVR1. In short, it runs like this:
as §1

T1 sequence (P68400 whole entry): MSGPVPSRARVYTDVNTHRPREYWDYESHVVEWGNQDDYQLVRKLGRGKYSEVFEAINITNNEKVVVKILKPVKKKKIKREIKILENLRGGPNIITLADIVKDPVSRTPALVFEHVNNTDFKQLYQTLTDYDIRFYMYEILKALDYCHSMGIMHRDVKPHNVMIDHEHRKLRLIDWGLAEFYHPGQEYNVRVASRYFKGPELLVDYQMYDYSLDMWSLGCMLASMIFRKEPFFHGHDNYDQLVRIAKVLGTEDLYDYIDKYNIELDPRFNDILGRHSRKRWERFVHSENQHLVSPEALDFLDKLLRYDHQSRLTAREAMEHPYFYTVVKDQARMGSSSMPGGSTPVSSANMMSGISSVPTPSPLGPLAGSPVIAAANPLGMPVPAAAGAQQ
Sequence of EphA4 (P54764 20-986): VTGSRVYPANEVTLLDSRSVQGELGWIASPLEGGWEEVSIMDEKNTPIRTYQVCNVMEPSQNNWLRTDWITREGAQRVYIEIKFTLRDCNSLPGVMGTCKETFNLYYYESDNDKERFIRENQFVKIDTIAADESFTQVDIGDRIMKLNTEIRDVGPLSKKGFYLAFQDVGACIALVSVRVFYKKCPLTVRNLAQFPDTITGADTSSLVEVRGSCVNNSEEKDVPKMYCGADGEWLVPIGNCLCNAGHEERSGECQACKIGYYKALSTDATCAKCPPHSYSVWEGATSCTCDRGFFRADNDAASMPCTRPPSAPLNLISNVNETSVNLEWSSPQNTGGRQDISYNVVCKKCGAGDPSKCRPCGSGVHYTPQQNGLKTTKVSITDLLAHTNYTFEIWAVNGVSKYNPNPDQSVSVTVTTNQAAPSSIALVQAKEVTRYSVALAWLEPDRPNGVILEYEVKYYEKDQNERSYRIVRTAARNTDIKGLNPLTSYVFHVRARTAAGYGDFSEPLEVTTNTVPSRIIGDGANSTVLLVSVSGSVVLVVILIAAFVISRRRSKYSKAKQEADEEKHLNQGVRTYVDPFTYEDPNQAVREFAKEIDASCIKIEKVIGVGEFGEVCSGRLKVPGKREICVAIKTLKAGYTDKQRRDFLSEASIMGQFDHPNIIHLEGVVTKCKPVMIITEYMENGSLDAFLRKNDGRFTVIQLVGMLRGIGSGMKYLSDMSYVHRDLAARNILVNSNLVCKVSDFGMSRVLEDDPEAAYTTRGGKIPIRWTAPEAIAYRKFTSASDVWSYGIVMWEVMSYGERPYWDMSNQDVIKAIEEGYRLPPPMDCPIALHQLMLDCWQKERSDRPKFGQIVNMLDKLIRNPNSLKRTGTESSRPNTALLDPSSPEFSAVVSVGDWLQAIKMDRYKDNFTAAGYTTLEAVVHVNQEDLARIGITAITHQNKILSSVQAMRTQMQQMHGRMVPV
Sequence of CK2α2β2 holoenzyme (P68400 whole entry): as the sequence (P68400 whole entry) above
Sequence of CK2α2β2 holoenzyme (P67870 whole entry partner): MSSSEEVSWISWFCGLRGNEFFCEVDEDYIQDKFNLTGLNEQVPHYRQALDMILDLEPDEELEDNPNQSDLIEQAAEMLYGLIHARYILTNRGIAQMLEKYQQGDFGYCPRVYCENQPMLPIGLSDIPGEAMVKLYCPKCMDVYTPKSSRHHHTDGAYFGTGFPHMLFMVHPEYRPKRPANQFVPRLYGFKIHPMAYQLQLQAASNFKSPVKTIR
Sequence of Clk2 (P49760 whole entry): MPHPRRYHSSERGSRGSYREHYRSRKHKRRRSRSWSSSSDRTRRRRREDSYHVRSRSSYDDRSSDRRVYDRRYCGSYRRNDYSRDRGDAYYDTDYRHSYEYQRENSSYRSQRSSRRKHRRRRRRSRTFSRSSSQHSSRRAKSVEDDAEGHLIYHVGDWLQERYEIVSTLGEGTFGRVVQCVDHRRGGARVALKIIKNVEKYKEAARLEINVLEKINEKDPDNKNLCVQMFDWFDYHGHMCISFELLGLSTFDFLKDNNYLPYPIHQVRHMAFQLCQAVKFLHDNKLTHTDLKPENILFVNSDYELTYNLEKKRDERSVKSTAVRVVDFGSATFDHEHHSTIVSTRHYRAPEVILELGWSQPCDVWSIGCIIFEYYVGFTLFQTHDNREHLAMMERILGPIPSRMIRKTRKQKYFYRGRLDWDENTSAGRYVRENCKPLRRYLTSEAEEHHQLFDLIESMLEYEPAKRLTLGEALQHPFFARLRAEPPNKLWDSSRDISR
Sequence of Clk4 (Q9HAZ1 whole entry): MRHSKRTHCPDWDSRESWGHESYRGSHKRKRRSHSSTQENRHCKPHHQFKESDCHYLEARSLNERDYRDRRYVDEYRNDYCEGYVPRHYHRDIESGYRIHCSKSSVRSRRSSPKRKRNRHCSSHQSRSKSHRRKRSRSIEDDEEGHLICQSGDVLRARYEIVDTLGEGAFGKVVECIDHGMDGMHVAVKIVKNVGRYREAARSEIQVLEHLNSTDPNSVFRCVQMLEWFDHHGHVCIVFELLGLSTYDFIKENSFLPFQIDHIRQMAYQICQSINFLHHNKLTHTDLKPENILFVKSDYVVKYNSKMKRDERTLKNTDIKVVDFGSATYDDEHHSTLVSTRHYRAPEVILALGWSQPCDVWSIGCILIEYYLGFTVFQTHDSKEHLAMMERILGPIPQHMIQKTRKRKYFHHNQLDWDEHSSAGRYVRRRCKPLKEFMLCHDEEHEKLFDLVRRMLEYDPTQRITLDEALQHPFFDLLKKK
Sequence of pim-1 (P11309 whole entry): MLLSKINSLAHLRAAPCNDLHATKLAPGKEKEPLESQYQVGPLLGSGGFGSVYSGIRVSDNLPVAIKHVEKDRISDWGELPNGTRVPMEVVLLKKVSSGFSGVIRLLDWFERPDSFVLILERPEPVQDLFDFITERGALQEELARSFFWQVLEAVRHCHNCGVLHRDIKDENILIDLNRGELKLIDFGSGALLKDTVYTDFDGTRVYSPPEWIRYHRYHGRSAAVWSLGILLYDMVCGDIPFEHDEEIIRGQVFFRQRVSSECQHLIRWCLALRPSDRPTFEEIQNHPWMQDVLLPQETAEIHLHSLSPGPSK
Sequence of GSK3β (P49841 whole entry): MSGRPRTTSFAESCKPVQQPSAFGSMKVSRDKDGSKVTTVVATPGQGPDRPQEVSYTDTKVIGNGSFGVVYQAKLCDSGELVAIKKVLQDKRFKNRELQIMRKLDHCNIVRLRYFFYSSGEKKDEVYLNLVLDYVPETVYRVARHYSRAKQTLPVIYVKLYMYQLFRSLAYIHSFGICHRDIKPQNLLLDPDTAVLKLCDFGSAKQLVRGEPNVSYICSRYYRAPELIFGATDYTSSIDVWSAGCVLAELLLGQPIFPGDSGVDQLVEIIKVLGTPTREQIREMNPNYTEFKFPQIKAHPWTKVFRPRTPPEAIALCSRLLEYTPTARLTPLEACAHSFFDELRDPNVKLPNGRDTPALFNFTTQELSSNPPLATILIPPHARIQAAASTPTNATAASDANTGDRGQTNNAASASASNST

On to `O=C(O)c1ccc2c(c1)nc(Nc1cccc(Cl)c1)c1ccncc12` [CX-4945, 5-(3-chlorophenylamino)benzo[c][2,6]naphthyridine-8-carboxylic acid], for which, at Clk (Cdc-like kinase) 2, the IC50 is 4 nM.
Consider `O=C(O)c1cccc(Nc2nc(-c3cccc([N+](=O)[O-])c3)cs2)c1` [Compound 1, 3-((4-(3-nitrophenyl)thiazol-2-yl)amino)benzoic acid], for which the “inhibition of CK2α2β2 holoenzyme compared with CK2α” value on CK2α2β2 holoenzyme was “inhibited to the same extent”.
For `O=C(O)c1ccc(Nc2nc(-c3cccc([N+](=O)[O-])c3)cs2)cc1` [Compound 2, 4-((4-(3-nitrophenyl)thiazol-2-yl)amino)benzoic acid], the “inhibition of CK2α” value against CK2α [1] is recorded as “full inhibition”. Moreover, the inhibition at 50 µM worked out at 55% at EphA4 and 54% at pim-1.
With `O=[N+]([O-])c1cccc(-c2csc(Nc3ccccc3)n2)c1` [Compound 3, [4-(3-Nitro-phenyl)-thiazol-2-yl]-phenyl-amine], the “CK2α inhibitory activity, in words (SAR)” value on CK2α [2] is recorded as “significant loss of activity”.
Same read-out and setting: in the case of `COC(=O)c1ccc(Nc2nc(-c3cccc([N+](=O)[O-])c3)cs2)cc1` [Compound 4, 4-[4-(3-Nitro-phenyl)-thiazol-2-ylamino]-benzoic acid methyl ester] it was “significant loss of activity”; in that of `O=C(O)c1ccc(Nc2nccs2)cc1` [Compound 5, 4-(Thiazol-2-ylamino)-benzoic acid], “complete lack of activity”.
Consider `O=C(O)c1ccc(Nc2nc(-c3ccccc3)cs2)cc1` [Compound 6, 4-(4-Phenyl-thiazol-2-ylamino)-benzoic acid], for which the “STD NMR competition with AMP-PNP for binding to CK2α” value at CK2α [3] (AMP-PNP 500 μM) is given as “AMP-PNP was not able to bind to CK2α in the presence of 2-aminothiazole 6”. For the same molecule, on CK2α [3] (CX-4945 100 μM), the “STD NMR competition with CX-4945 for binding to CK2α” value was “did not bind to the same site as CX-4945”. Further, at CK2α^1–335, the “binding stoichiometry to CK2α by native mass spectrometry” value is listed as “various stoichiometries”. The “native MS competition with IP6 for binding to CK2α” value at CK2α^1–335 (10 μM compound, 100 μM IP6) is on record as “competitive ligand of IP6”. In the data set “water solubility”, the water solubility entry is “superior water solubility; also recorded: relatively good solubility in water”.
Turning to `O=C(O)c1ccc(Nc2nc(-c3cccc(Br)c3)cs2)cc1` [Compound 7, 4-[4-(3-Bromo-phenyl)-thiazol-2-ylamino]-benzoic acid], the inhibition at 50 µM at Dyrk1A is ~30%; on Clk4 it was 61%; at GSK3β, 71%; on EphA4, 73%; at Clk2 it was ~30%; at MLCK (MLCK2), 61%. On ACVR1 (ALK2), the inhibition at 50 µM stood at 66%.
Take `O=C(O)c1ccc(Nc2nc(-c3ccccn3)cs2)cc1` [Compound 9, 4-(4-Pyridin-2-yl-thiazol-2-ylamino)-benzoic acid]: the water solubility result in “water solubility” is “superior water solubility; also recorded: relatively good solubility in water”.
For `O=P(O)(O)OC1C(OP(=O)(O)O)C(OP(=O)(O)O)C(OP(=O)(O)O)C(OP(=O)(O)O)C1OP(=O)(O)O` (stereo not shown) [IP6, inositol hexakisphosphate, reference compound], the “binding stoichiometry to CK2α by native mass spectrometry” value at CK2α^1–335 was 1:1 and 1:2 stoichiometry.
